Bioassay records deposited in PubChem BioAssay by Sanford-Burnham Center for Chemical Genomics.
Shown are actives, neighbours in structure and some others; about 1.9% of the full set was active somewhere.
SUMO1-SIM PPI: modulators of SUMO1 protein-protein interactions, primary screen, biochemical, uHTS; inhibition, % at 20 µM; 360,000 compounds, 0.33% hits; AID 602429, 2012; SUMO1 binding to a labelled peptide, TR-FRET, 1 h; Small ubiquitin-related modifier 1 (Homo sapiens), P63165; in the data active = inhibition above about 37%
Target sequence (P63165 whole entry, looked up): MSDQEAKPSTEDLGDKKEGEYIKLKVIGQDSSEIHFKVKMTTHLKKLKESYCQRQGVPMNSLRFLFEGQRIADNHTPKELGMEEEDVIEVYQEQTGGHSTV
LMPTP inh: LMPTP phosphatase inhibitors, primary screen, biochemical, fluorescence intensity, uHTS; Low molecular weight phosphotyrosine protein phosphatase (Homo sapiens), P24666; 360,000 compounds, 0.22% hits; inhibition, % at 20 µM; recombinant LMPTP-A, OMFP fluorogenic substrate;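 active = compounds that cut the enzyme signal by at least half of the control window in the single-dose screen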;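 also: plate controls were DMSO wells with enzyme plus substrate for no effect and substrate without enzyme for full effect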
Target sequence (P24666 whole entry, looked up): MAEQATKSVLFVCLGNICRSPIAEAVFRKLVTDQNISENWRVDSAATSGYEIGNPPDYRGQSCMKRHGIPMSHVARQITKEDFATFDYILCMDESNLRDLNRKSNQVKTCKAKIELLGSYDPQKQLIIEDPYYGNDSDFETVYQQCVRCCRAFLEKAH
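material = LMPTP-A | quantity = 0.625 nM enzyme | reagent = OMFP substrate, 400 µM final | buffer or medium = Bis-Tris pH 6.0, DTT, detergent | detection = endpoint fluorescence intensity from OMFP dephosphorylation | dosing = single 20 µM dose | read-out basis = % inhibition relative to no-enzyme and uninhibited control wells | control set = no-enzyme and uninhibited controls | timing = 50 min at room temperature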
STEP block: STEP phosphatase inhibitors, primary screen, biochemical, fluorescence intensity, uHTS. Tyrosine-protein phosphatase non-receptor type 5 (Homo sapiens), P54829. inhibition, % at 20 µM. 360,000 compounds, 0.25% hits. AID 588621, 2011. recombinant STEP, OMFP fluorogenic substrate;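 active = inhibition at 20 µM, scaled per plate between control wells, above about 37%, limit read from the data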;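 also: 0% = DMSO with enzyme and substrate and 100% = substrate only without enzyme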
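Material: STEP (striatal-enriched tyrosine phosphatase) enzyme, cell-free; Compound dosing: 20 µM single dose in 1% DMSO; Technique: fluorescence read at 480 nm ex / 540 nm em; Times: reaction 20 min, ambient temperature; Medium: 50 mM Bis-Tris pH 6.0 with 2.5 mM DTT and 0.005% Tween 20; Also added: OMFP at 25 µM.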
FAS TE block: FAS thioesterase domain inhibitors, primary screen, biochemical, fluorescence intensity, uHTS; AID 602261, 2012; recombinant FAS-TE, OMFH fluorogenic substrate, fluorescence endpoint; 360,000 compounds, 0.67% hits; Fatty acid synthase (Homo sapiens), P49327; inhibition, % at 15 µM;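 active = compounds whose normalised, plate-corrected inhibition of enzyme fluorescence in the single-dose primary screen is 50% or more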;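 also: 0% = DMSO with enzyme and 100% = substrate without enzyme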
Scp-1 inhibitor: Scp-1 phosphatase inhibitors, primary screen, biochemical, colorimetric, uHTS; Carboxy-terminal domain RNA polymerase II polypeptide A small phosphatase 1 (Homo …; Recombinant Scp1, phosphopeptide, malachite green phosphate absorbance; inhibition, % at 20 µM; 340,000 compounds, 0.88% hits; AID 493091, 2011;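 active = inhibition above about 50% at 20 µM, limit read from the data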;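 also: plate controls were DMSO wells with enzyme for no effect and wells lacking enzyme for full effect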
Target sequence (Q9GZU7 76-261 limits assumed): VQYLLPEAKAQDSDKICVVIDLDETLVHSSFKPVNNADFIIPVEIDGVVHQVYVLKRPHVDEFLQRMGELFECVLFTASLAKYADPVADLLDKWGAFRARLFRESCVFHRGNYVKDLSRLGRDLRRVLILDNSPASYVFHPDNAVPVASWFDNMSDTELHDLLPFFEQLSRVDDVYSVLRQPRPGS
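Test system – truncated SCP-1 phosphatase (76-261aa) · Reagent – Phosphorylated 17-residue peptide substrate · Incubation – 45 min room-temperature reaction, 5 min colour, 30 min stabiliser · Detection – colorimetric phosphate reagent with accelerator and stabiliser, absorbance at 630 nm · Measure – % inhibition at 20 µM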
Active calls of the source: *; x = not tested or not shown.

SMILES	SUMO1-SIM PPI	LMPTP inh	STEP block	FAS TE block	Scp-1 inhibitor
[O-][n+]1c2ccccc2[n+]([O-])c2cc(O)ccc21	21	20	11	-10	57*
Nc1c(C(=O)NCC2CCCO2)sc2nc3c(c(-c4ccco4)c12)CC/C3=C\c1ccco1 (configuration not stated)	69*	70*	37*	10	81*
O=C(COC(=O)c1ccc([N+](=O)[O-])s1)NC(c1ccccc1)c1ccccc1	59*	-1	-1	3	2
Cn1c(SCC(=O)Nc2ccc3nc(SCC(=O)N4CCCC4)sc3c2)nnc1-c1ccccc1	x	x	x	x	102*
COc1ccc(CN2C(=O)c3ccccc3C2c2nnnn2-c2c(C)cccc2C)cc1OC (configuration not stated)	-6	0	x	9	x
CCc1oc(C(=O)O)cc1COC	-1	-2	0	-9	66*
O=C(COC(=O)c1ccc(Cl)c(S(=O)(=O)N2CCCC2)c1)NCc1cccs1	-2	5	13	0	46
O=C1NC(=S)S/C1=C\C=C\c1ccc([N+](=O)[O-])o1	97*	82*	66*	16	87*
O=C(Nc1ccccc1-c1nc2ccccc2[nH]1)c1ccc(S(=O)(=O)N2CCCCC2)cc1	10	0	47*	8	-2
COc1ccc2[nH]c3c(c2c1)CCN1C(=O)C(CC(=O)NCCN2CCOCC2)C[C@H](C(=O)N2CCOCC2)[C@@]31CCC1CCCC1 (some centres not stated)	2	-3	2	44	4
CCN1C(=O)[C@H]2[C@@H](c3ccc(-c4cccc(Cl)c4)c(OC)c3)N[C@@](CC(C)C)(C(=O)OC)[C@H]2C1=O	-4	5	2	44	-9
CCOC(=O)[C@@H]1[C@H]2COc3ccc(Br)cc3[C@@H]2N2C(=O)N(c3ccc(C)cc3)C(=O)[C@]12C	2	2	-1	36	-11
COc1cccc(C(NC(C)=O)c2nc(-c3cccc(O)c3)cs2)c1 (configuration not stated)	-11	0	-3	0	x
O=C(NCCc1ccc(F)cc1)c1ccc2c(=O)n3c(nc2c1)CCC3	4	1	1	3	-2
O=C(O)c1ccc(-c2ccc(/C=c3/sc4nc5ccccc5n4c3=O)o2)cc1Cl	39*	14	90*	-2	98*
NC(=O)c1cc[n+](CC2=C(C(=O)O)N3C(=O)[C@@H](NC(=O)C(c4ccccc4)S(=O)(=O)[O-])[C@H]3SC2)cc1 (some centres not stated)	82*	15	97*	-7	85*
CCN(c1ccc(OC)cc1)S(=O)(=O)N1CCCC(C(=O)NCc2ccc(OC(C)C)cc2)C1 (configuration not stated)	3	1	0	24	x
N#Cc1c(NC(=O)CSc2ncccn2)oc(-c2ccccc2)c1-c1ccccc1	-4	3	-1	14	11
Nc1ccc(O)c2c1C(=O)c1ccccc1C2=O	13	73*	37*	3	80*
O=C1c2cc(Br)ccc2N(Cc2ccc(Br)cc2)S(=O)(=O)C1c1cc(Cl)c(Cl)cc1[N+](=O)[O-] (configuration not stated)	20	4	4	82*	-4
Cc1cccc(C(=O)Nc2ccccc2C(=O)Nc2ccc(C(=O)O)cc2)c1	1	-2	0	-5	-10
CC(=O)c1ccc(NC(=O)c2ccc(N3C(=O)c4cccnc4C3=O)cc2)cc1	41*	3	2	-8	7
O=C(CCN1C(=O)/C(=C\c2ccccc2)SC1=S)Nc1ccc(C(=O)O)cc1	-12	24	10	-1	50
O=c1cc(-c2ccc(O)cc2)oc2c(O)c(O)c(O)c(O)c12	-3	41	2	42	69*
COc1ccc2nc(-c3ccco3)c(-c3ccco3)nc2c1	44*	54*	11	2	77*
SMILES	SUMO1-SIM PPI	LMPTP inh	STEP block	FAS TE block	Scp-1 inhibitor
O=C(CSc1nnnn1Cc1ccccc1)NC1CCCCC1	-5	0	3	-7	-10
O=C(COc1ccc(/C=N/NC(=O)c2cc3ccccc3o2)cc1Cl)Nc1ccccc1	-2	32	54*	7	80*
O=C(O[C@@H]1OC2COC(=O)c3cc(O)c(O)c(O)c3-c3c(cc(O)c(O)c3O)C(=O)O[C@@H]([C@H]1O)[C@@H]2O)c1cc(O)c(O)c(O)c1	46*	14	11	50	50*
CC(OC(=O)C1CCCCC1)C(=O)Nc1cccc([N+](=O)[O-])c1 (configuration not stated)	-29	0	-2	40	-6
O=C(CCN1C(=O)c2ccccc2C1=O)NC(=S)Nc1ccccc1Cl	-6	2	-1	36	-3
O=C(COC(=O)c1ccc(-c2cnc3ccccc3n2)cc1)c1ccccc1	41*	-1	-2	0	-10
C[C@H](CO)N1C[C@H](C)[C@@H](CN(C)C(=O)Nc2ccc3c(c2)OCO3)Oc2c(NC(=O)Nc3ccc(C(F)(F)F)cc3)cccc2C1=O	3	2	-1	76*	-9
Cc1ccc(-n2ncc3c2CCCC3NC(=O)c2ccoc2)cc1C (configuration not stated)	5	1	-1	0	-5
COc1cc(N2C(=O)CSC23C(=O)Nc2ccccc23)cc(OC)c1OC (configuration not stated)	0	-2	-9	-8	-7
CCCCNC(=O)CNC(=S)N(Cc1ccccc1F)C1CCCCC1	2	0	-2	5	-2
Nc1ncnc2c1ncn2[C@@H]1O[C@H](CNC(=O)[C@@H](N)Cc2ccc(C(=O)c3ccccc3)cc2)[C@@H](O)[C@H]1O	3	-2	-2	-9	x
Cc1ccc(NC(=O)CN2C(=O)S/C(=C/c3ccc(O)c([N+](=O)[O-])c3)C2=O)cc1C	3	80*	24	7	76*
Cc1ccccc1C(=O)Nc1ccc2c(C#N)c3nc4ccccc4nc3n2c1	26	11	-1	-5	94*
Nc1c(-c2ccc(F)c(F)c2)nc2ncccn12	-20	-1	x	x	x
Cc1ccc(-c2nc(NCCCO)c3ccccc3n2)cc1	21	48	-6	2	-6
CCOC(=O)c1ccc(S(=O)(=O)N2CCN(C3CC(=O)N(c4ccccc4C(F)(F)F)C3=O)CC2)cc1 (configuration not stated)	1	2	-1	19	-6
COc1ccc(N2Cc3cccc(C(=O)NC(C)CCc4ccco4)c3C2=O)cc1 (configuration not stated)	5	12	2	17	79*
COc1ccc2nc(-n3c(O)c(C4=c5ccccc5=NC4=O)[nH]c3=S)sc2c1	10	15	3	8	85*
CCc1ccc(Cn2ncc3c(C(=O)O)cc(C)nc32)cc1	7	-2	-3	-4	-5
CCOc1ccc(NC(=O)c2cccc(-n3cccc3)c2)cc1S(=O)(=O)N1CCOCC1	57*	22	8	9	x
Cc1cc(C)c2nc3sc(=Cc4ccc(-c5ccccc5C(=O)O)o4)c(=O)n3c2c1	62*	52*	25	-48	x
